ChEMBL document CHEMBL1122078, “Inhibitors of blood platelet aggregation. Activity of some 1H-benz[de]isoquinolinecarboximidamides on the in vivo blood platelet aggregation induced by collagen” (J Med Chem, 1982)
≈ marks a conversion by molar mass, not a printed value. Where “and” joins values, the source holds several entries; their conditions need not be identical. Identical values can stand only once.

Tests used:
[1] = Aqueous solubility at room temperature; type: physicochemical; settings: water; read-out: S
Method in brief: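 Solubility in water, given in mg/mL, determined at room temperature.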

Rattus norvegicus [2] = assay: In vivo inhibition of blood platelet aggregation induced by collagen, intraperitoneal administration; type: functional
Method in brief: (§1)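 Male Wistar rats dosed ip at 0.2 mmol/kg/day for 5 days, with a placebo group run in parallel. On day 5 rats were anesthetized with pentobarbitone (40-50 mg/kg ip) and collagen was infused through a cannula in the right common carotid. Blood was taken into EDTA at 60 and 90 s. Platelets were Coulter-counted after thrombo-oil separation. Read-out: rise in circulating platelets versus placebo, at 60 s unless noted.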

Rattus norvegicus [3] = assay: (§2) Compound was tested in the rat after peroral administration for its ability to inhibit the in vivo blood platelet aggregation induced by collagen; type: functional
Method in brief: (§3)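 Oral dosing of male Wistar rats at 0.2 mmol/kg/day for 5 days, alongside a placebo group. On day 5 under pentobarbitone anesthesia, collagen was infused via a cannula in the right common carotid artery. EDTA blood samples were taken 60 and 90 s after the start of infusion, and platelets were counted by Coulter counter. Value is the increase in circulating platelets relative to placebo, at 60 s unless stated.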

Rattus norvegicus [4] = assay: Compound was tested in the rat after peroral administration for its ability to inhibit the in vivo blood platelet aggregation induced by collagen,; type: organism-based; settings: po; method in brief: as §3
Rattus norvegicus [5] = assay: (§4) Compound was tested in the rat after intraperitoneal administration for its ability to inhibit the in vivo blood platelet aggregation induced by collagen; Not determined because of toxicity; type: functional, organism-based; method in brief: as §1
Rattus norvegicus [6] = assay: Compound was tested in the rat after intraperitoneal administration for its ability to inhibit the in vivo blood platelet aggregation induced by collagen; type: ADME, organism-based; settings: po, in the assay text read “oral” for “intraperitoneal”
Rattus norvegicus [7] = assay: as §4; type: organism-based; settings: ip; method in brief: as §1
Rattus norvegicus [8] = assay: Compound was tested in the rat after peroral administration for its ability to inhibit the in vivo blood platelet aggregation induced by collagen; Only at 90s after collagen administration; type: organism-based; settings: po; method in brief: as §3
Rattus norvegicus [9] = assay: as §2; type: ADME, organism-based; settings: po; method in brief: as §3

Row | Structure (SMILES) | solubility [1] [µg/mL] | Increase (Rattus norvegicus [2]) | further results
1 | N=C(Nc1ccccc1)N1Cc2cccc3c2C(CCC3)C1 (stereo not given) | < 3000 | -11% | 
2 | C/N=C(\NC)N1Cc2cccc3c2C(CCC3)C1 (stereo not given) | 20000 (≈ 82.2 mM) | 2% | 
3 | CN(C)c1ccc(NC(=N)N2Cc3cccc4c3C(CCC4)C2)cc1.Cl (stereo not given) | 4000 |  | Increase (Rattus norvegicus [3]): 4%
4 | N=C(Nc1ccc(S(N)(=O)=O)cc1)N1Cc2cccc3c2C(CCC3)C1 (stereo not given) | < 3000 |  | Increase (Rattus norvegicus [3]): 3%
5 | Cl.N/C(=N\O)N1Cc2cccc3cccc(c23)C1 | 4000 | 36% and 23% | 
6 | CN(C)/N=C(/N)N1Cc2cccc3cccc(c23)C1.Cl | 25000 |  | Increase (Rattus norvegicus [3]): -2%
7 | Cl.N=C(N)N1Cc2cccc3c2C(CCC3)C1 (stereo not given) | 60000 |  | 
8 | Cc1ccc2c3c(cccc13)CN(C(=N)NO)C2.Cl | 5000 | 16% and 14% | 
9 | CC(C)=N/N=C(\N)N1Cc2cccc3c2C(CCC3)C1.Cl (stereo not given) |  |  | Increase (Rattus norvegicus [4]): 0%; Increase (Rattus norvegicus [5]): Toxic
10 | Cl.N/C(=N\O)N1Cc2cccc3c2C(CCC3)C1 (stereo not given) | 12000 | 42% and 23% | 
11 | Br.N/C(=N\c1ccc(C(=O)O)cc1)N1Cc2cccc3c2C(CCC3)C1 (stereo not given) | < 3000 |  | Increase (Rattus norvegicus [3]): 2%
12 | Cl.N=C(Nc1ccc(C(N)=O)cc1)N1Cc2cccc3c2C(CCC3)C1 (stereo not given) | < 3000 |  | Increase (Rattus norvegicus [3]): 7%
13 | C/N=C(\N)N1Cc2cccc3c2C(CCC3)C1 (stereo not given) | < 3000 |  | Increase (Rattus norvegicus [3]): 30% and 12%
14 | Cl.N=C(N)N1Cc2cccc3cccc(c23)C1 | 10000 | 38% and 28% | 
15 | N#CNC(=N)N1Cc2cccc3c2C(CCC3)C1 (stereo not given) | < 3000 | 1% | 
16 | Cc1ccc2c3c1CCCC3CN(C(=N)N)C2.Cl (stereo not given) | 16000 |  | Increase (Rattus norvegicus [6]): 16%; Increase (Rattus norvegicus [7]): Toxic
17 | Cl.N=C(N)N1Cc2cccc3c(Cl)ccc(c23)C1 | 2500 |  | Increase (Rattus norvegicus [7]): Toxic

Row | Structure (SMILES) | solubility [1] [µg/mL] | Increase (Rattus norvegicus [2]) | further results
18 | COc1ccc2c3c1CCCC3CN(C(=N)N)C2.Cl (stereo not given) | 17000 |  | 
19 | Cl.N/C(=N\O)N1Cc2cccc3c(Cl)ccc(c23)C1 | 3000 | 44% and 18% | 
20 | C/N=C(/NC)N1Cc2cccc3cccc(c23)C1 | 25000 (≈ 104 mM) | 1% | 
21 | COc1cc2c3c(cccc3c1)CN(C(=N)NO)C2.Cl | 18000 |  | Increase (Rattus norvegicus [3]): -5%
22 | N=C(Nc1ccc(Cl)cc1)N1Cc2cccc3c2C(CCC3)C1 (stereo not given) | < 4000 |  | Increase (Rattus norvegicus [3]): 7%
23 | N/C(=N\c1ccc([N+](=O)[O-])cc1)N1Cc2cccc3c2C(CCC3)C1 (stereo not given) |  |  | Increase (Rattus norvegicus [4]): -7%; Increase (Rattus norvegicus [5]): Toxic
24 | CC(=O)NC(=N)N1Cc2cccc3cccc(c23)C1.Cl | 35000 | 17% | 
25 | COc1cc2c3c(c1OC)CCCC3CN(C(=N)NO)C2.Cl (stereo not given) | > 50000 |  | 
26 | COc1ccc(NC(=N)N2Cc3cccc4cccc(c34)C2)cc1 | < 5000 | -2% | 
27 | COc1ccc2c3c1CCCC3CN(C(=N)NO)C2.Cl (stereo not given) | 5000 | 70% | Increase (Rattus norvegicus [8]): 8%
28 | Cc1ccc2c3c1CCCC3CN(C(=N)NO)C2.Cl (stereo not given) | 18000 | 45% | 
29 | N/C(=N\c1ccc(N)cc1)N1Cc2cccc3c2C(CCC3)C1 (stereo not given) | < 5000 |  | Increase (Rattus norvegicus [9]): 8%; Increase (Rattus norvegicus [7]): Toxic
30 | Cl.N/N=C(/N)N1Cc2cccc3cccc(c23)C1 | 10000 |  | 
31 | COc1ccc(NC(=N)N2Cc3cccc4c3C(CCC4)C2)cc1 (stereo not given) | < 3000 |  | Increase (Rattus norvegicus [9]): 7%; Increase (Rattus norvegicus [7]): Toxic
32 | Cl.Cl.N/C(=N\c1ccc(N)cc1)N1Cc2cccc3cccc(c23)C1 | 60000 |  | Increase (Rattus norvegicus [3]): 8%
33 | Cl.N/N=C(/N)N1Cc2cccc3c2C(CCC3)C1 (stereo not given) | 60000 |  | 
